Experimental data: ChEMBL document CHEMBL4842335, “Discovery of penipanoid C-inspired 2-(3,4,5-trimethoxybenzoyl)quinazolin-4(3H)-one derivatives as potential anticancer agents by inhibiting cell proliferation and inducing apoptosis in hepatocellular carcinoma cells” (Eur J Med Chem, 2021)
pIC50: −log10 of the molar value. Calls of active or inactive are those of the source. No cut-off for these calls is given here.

Columns and labels:
[1] = system: HepG2; test: Cytotoxicity against human HepG2 cells assessed as inhibition of proliferation incubated for 72 hrs by MTT assay; assay type: functional, cell-based; conditions: HepG2, 72 h
Method in brief: (§1)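 Cells plated at 3×10³/well, grown overnight in DMEM + 10% FBS, then exposed to compounds (DMSO stocks; 0.1% DMSO negative control) for 72 h at 37 °C. MTT (5 mg/mL in PBS, added at 10%) for 4 h, formazan dissolved in DMSO, A570 read. Inhibition = (Ac−As)/(Ac−Ab)×100; IC50 by calculator; ≥3 independent repeats.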

[2] = system: Bel-7402; test: Cytotoxicity against human Bel-7402 cells assessed as inhibition of proliferation incubated for 72 hrs by MTT assay; assay type: functional, cell-based; conditions: Bel-7402, 72 h; method in brief: as §1
[3] = system: A549; test: Cytotoxicity against human A549 cells assessed as inhibition of proliferation incubated for 72 hrs by MTT assay; assay type: functional, cell-based; conditions: A549, 72 h; method in brief: as §1
[4] = system: NCI-H1299; test: Cytotoxicity against human NCI-H1299 cells assessed as inhibition of proliferation incubated for 72 hrs by MTT assay; assay type: functional, cell-based; conditions: NCI-H1299, 72 h; method in brief: as §1
[5] = system: HCT-116; test: Cytotoxicity against human HCT116 cells assessed as inhibition of proliferation incubated for 72 hrs by MTT assay; assay type: functional, cell-based; conditions: HCT-116, 72 h; method in brief: as §1
[6] = system: HepG2; test: Inhibition of colony formation in human HepG2 cells at 1.6 to 3.2 uM measured after 10 days by crystal violet staining based assay relative to control; assay type: functional, cell-based; conditions: dose 1.6-3.2 µM, time 10.0 day
Method in brief: (§2)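 1000 cells/well seeded, attached overnight in DMEM + 10% FBS, then grown 10 days at 37 °C, 5% CO₂ with 0, 0.2, 0.4, 0.8, 1.6 or 3.2 µM. Fixed in 4% paraformaldehyde 15 min, stained 0.1% crystal violet 30 min, colonies counted; formation rate relative to solvent control.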

[7] = system: Bel-7402; test: Inhibition of colony formation in human Bel-7402 cells at 1.6 to 3.2 uM measured after 10 days by crystal violet staining based assay relative to control; assay type: functional, cell-based; conditions: dose 1.6-3.2 µM, time 10.0 day; method in brief: as §2
[8] = Selectivity index, ratio of IC50 for human LO2 cells to IC50 for human HepG2 cells; assay type: toxicity; conditions: LO2 cells versus HepG2 cells, read-out: Selectivity Index
[9] = system: HepG2; test: Induction of cell cycle arrest in human HepG2 cells assessed as accumulation at G2/M phase at 0.8 uM incubated for 48 hrs by flow cytometry (reference value: 24.89%); assay type: functional
Method in brief: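 HepG2 treated 48 h with 0, 0.8 or 1.6 µM (DMSO control); phase distribution by flow cytometry using a cell cycle and apoptosis kit; mean with SD, n = 3.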

[10] = system: Bel-7402; test: Induction of cell cycle arrest in human Bel-7402 cells assessed as accumulation at G1 phase at 0.8 uM incubated for 48 hrs by flow cytometry (reference value: 46.32%); assay type: functional
[11] = system: Bel-7402; test: Induction of cell cycle arrest in human Bel-7402 cells assessed as accumulation at G2/M phase at 0.8 uM incubated for 48 hrs by flow cytometry (reference value: 25.20%); assay type: functional
[12] = system: Bel-7402; test: Induction of cell cycle arrest in human Bel-7402 cells assessed as accumulation at S phase at 1.6 uM incubated for 48 hrs by flow cytometry (reference value: 28.48%); assay type: functional
[13] = system: Bel-7402; test: Induction of cell cycle arrest in human Bel-7402 cells assessed as accumulation at G1 phase at 3.2 uM incubated for 48 hrs by flow cytometry (reference value: 46.32%); assay type: functional
[14] = system: Bel-7402; test: Induction of cell cycle arrest in human Bel-7402 cells assessed as accumulation at G2/M phase at 3.2 uM incubated for 48 hrs by flow cytometry (reference value: 25.20%); assay type: functional
[15] = target: Mitogen-activated protein kinase; ERK1/ERK2 (Homo sapiens) (UniProt P27361+P28482); test: Inhibition of ERK1/2 phosphorylation in human HepG2 cells incubated for 48 hrs by Western blot analysis; assay type: cell-based
Chain of Mitogen-activated protein kinase; ERK1/ERK2 (Homo sapiens) (P27361 whole entry, looked up): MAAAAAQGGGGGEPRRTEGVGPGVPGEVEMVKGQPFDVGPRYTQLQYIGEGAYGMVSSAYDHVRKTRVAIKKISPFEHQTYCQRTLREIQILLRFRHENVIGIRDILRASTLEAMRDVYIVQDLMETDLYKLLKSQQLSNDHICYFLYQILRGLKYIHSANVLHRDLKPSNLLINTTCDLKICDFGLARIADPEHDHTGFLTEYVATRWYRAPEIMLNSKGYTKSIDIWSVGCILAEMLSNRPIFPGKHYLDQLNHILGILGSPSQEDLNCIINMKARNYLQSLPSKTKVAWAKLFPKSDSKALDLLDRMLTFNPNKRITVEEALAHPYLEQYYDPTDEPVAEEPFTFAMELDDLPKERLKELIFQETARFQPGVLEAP
Chain of Mitogen-activated protein kinase; ERK1/ERK2 (Homo sapiens) (P28482 whole entry, looked up): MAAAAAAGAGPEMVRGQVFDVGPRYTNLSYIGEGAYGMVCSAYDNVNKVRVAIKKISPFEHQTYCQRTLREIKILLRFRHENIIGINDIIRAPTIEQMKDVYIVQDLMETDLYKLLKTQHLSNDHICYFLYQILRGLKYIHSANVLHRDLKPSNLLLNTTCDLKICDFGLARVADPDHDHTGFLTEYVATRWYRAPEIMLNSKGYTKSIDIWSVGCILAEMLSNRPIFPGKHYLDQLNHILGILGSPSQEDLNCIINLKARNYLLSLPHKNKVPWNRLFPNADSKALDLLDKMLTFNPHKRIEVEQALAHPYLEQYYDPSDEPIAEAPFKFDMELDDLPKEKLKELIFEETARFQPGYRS
Method in brief: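 HepG2 treated 48 h with 0, 1.6 or 3.2 µM; lysates run on 12.5% SDS-PAGE, PVDF transfer, primary antibodies (AKT, p-AKT, ERK1/2, p-ERK1/2; 1:1000) overnight at 4 °C, HRP secondaries 1 h, chemiluminescence. Phosphorylation quantified relative to untreated control set to 1; SD, n = 3.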

[16] = target: Serine/threonine-protein kinase AKT (Homo sapiens) (UniProt P31751+Q9Y243+P31749); test: Inhibition of Akt phosphorylation in human Bel-7402 cells incubated for 48 hrs by Western blot analysis; assay type: cell-based
Chain of Serine/threonine-protein kinase AKT (Homo sapiens) (P31749 whole entry, looked up): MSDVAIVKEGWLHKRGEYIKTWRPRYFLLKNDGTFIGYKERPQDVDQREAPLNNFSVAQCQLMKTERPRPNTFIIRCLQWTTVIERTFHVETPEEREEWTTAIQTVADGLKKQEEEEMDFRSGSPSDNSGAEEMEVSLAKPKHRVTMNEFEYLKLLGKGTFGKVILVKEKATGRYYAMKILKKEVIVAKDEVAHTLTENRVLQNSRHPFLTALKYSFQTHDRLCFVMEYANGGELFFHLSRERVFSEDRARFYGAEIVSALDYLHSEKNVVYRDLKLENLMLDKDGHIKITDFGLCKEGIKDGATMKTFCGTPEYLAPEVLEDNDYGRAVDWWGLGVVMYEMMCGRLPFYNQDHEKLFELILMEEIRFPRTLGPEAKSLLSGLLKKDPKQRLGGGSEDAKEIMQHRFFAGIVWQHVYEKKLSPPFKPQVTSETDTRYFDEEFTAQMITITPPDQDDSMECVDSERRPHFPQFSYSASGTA
Chain of Serine/threonine-protein kinase AKT (Homo sapiens) (P31751 whole entry, looked up): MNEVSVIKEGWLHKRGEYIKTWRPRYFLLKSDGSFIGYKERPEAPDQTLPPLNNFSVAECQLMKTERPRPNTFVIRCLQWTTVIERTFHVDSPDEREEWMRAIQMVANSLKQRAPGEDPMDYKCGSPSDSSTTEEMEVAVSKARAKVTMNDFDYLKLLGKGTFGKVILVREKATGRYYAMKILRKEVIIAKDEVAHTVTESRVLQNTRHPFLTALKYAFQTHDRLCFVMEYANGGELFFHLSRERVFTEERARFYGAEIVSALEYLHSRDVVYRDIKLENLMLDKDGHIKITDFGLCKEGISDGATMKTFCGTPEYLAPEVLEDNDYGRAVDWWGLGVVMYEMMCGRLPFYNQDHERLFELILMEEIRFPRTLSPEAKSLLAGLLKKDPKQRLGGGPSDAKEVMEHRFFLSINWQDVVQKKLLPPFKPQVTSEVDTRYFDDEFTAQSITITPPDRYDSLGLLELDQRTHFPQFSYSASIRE
Chain of Serine/threonine-protein kinase AKT (Homo sapiens) (Q9Y243 whole entry, looked up): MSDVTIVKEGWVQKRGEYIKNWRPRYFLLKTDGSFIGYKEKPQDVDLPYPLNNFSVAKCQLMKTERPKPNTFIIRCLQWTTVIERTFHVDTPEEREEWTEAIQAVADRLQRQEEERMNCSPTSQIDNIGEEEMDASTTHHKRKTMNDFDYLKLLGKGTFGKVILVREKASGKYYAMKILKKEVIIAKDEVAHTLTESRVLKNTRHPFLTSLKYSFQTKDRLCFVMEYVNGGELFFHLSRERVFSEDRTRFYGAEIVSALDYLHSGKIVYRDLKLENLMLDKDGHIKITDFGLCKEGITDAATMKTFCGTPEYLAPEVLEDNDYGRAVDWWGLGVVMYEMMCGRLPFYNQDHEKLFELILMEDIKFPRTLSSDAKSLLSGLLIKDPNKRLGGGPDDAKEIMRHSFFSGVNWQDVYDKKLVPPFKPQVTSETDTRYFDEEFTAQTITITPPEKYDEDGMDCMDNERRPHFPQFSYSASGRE
Method in brief: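 Bel-7402 exposed for 48 h to 0, 1.6 or 3.2 µM; cell extracts on 12.5% SDS-PAGE, transferred to PVDF, probed overnight at 4 °C with AKT, p-AKT, ERK1/2, p-ERK1/2 antibodies (1:1000), HRP secondary 1 h, chemiluminescent detection. Band levels normalised to control = 1; SD, n = 3.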

[17] = system: HepG2; test: Induction of apoptosis in human HepG2 cells assessed as live cells at 0.8 uM incubated for 48 hrs by Annexin V and dead cell assay kit (reference value: 93.90%); assay type: functional
Method in brief: (§3)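 HepG2 cells were grown in DMEM and exposed to 0, 0.8, 1.6 or 3.2 µM test agent or DMSO vehicle for 48 h. Apoptosis was then read on a Muse cell analyzer using an Annexin V & Dead Cell kit, which separates live, early apoptotic, late apoptotic and dead populations. The figure legend gives n = 3 with SEM.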

[18] = system: HepG2; test: Induction of apoptosis in human HepG2 cells assessed as dead cells at 0.8 uM incubated for 48 hrs by Annexin V and dead cell assay kit (reference value: 0.55%); assay type: functional; method in brief: as §3
[19] = system: HepG2; test: Induction of apoptosis in human HepG2 cells assessed as live cells at 1.6 uM incubated for 48 hrs by Annexin V and dead cell assay kit (reference value: 93.90%); assay type: functional; method in brief: as §3
[20] = system: HepG2; test: Induction of apoptosis in human HepG2 cells assessed as early apoptotic cells at 1.6 uM incubated for 48 hrs by Annexin V and dead cell assay kit (reference value: 4.55%); assay type: functional; method in brief: as §3
[21] = system: HepG2; test: Induction of apoptosis in human HepG2 cells assessed as late apoptotic cells at 1.6 uM incubated for 48 hrs by Annexin V and dead cell assay kit (reference value: 1%); assay type: functional; method in brief: as §3
[22] = system: HepG2; test: Induction of apoptosis in human HepG2 cells assessed as live cells at 3.2 uM incubated for 48 hrs by Annexin V and dead cell assay kit (reference value: 93.90%); assay type: functional; method in brief: as §3
[23] = system: HepG2; test: Antitumor activity against human HepG2 cells xenografted in BALB/c mouse assessed as tumor growth inhibition at 4 mg/kg, ip relative to control; assay type: functional; conditions: read-out: TGI
Method in brief: (§4)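 Female BALB/c nude mice (14–17 g) given HepG2 s.c. (1×10⁶/mouse); at 100–200 mm³ tumours, randomised to 3 groups of 5. Daily i.p. dosing at 4 or 8 mg/kg for 20 days; vehicle 15% N-methylpyrrolidone/25% Solutol HS-15/60% saline. Caliper volume twice weekly, TV = width² × length/2; inhibition from volume change versus vehicle group.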

[24] = system: HepG2; test: Antitumor activity against human HepG2 cells xenografted in BALB/c mouse assessed as tumor growth inhibition at 8 mg/kg, ip relative to control; assay type: functional; conditions: read-out: TGI; method in brief: as §4

Molecule COc1cc(C(=O)c2nc3ccccc3c(=O)[nH]2)cc(OC)c1OC has a pIC50 [1] of 5.91, a pIC50 [2] of 5.77 and a pIC50 [3] of 5.41. The pIC50 [4] was 4.86, the pIC50 [5] was 5.26 and the inhibition [6] was “Active”. For the same molecule, the Activity [7] was “Active”, the selectivity ratio [8] was 4.9 and the Activity [9] was 28.73%. The Activity [10] was 39.2%, the Activity [11] was 27.69% and the Activity [12] was 34.5%. For the same molecule, the Activity [13] was 26.15%, the Activity [14] was 41.71% and the inhibition [15] was “Dose-Dependent Effect”. The inhibition [16] was “Dose-Dependent Effect”, the Activity [17] was 91.75% and the Activity [18] was 0.45%. For the same molecule, the Activity [19] was 80.65%, the Activity [20] was 11.7% and the Activity [21] was 6.7%. For the same molecule, the Activity [22] was 53.2%, the inhibition in vivo at 4 mg/kg [23] was 19.1% and the inhibition in vivo at 8 mg/kg [24] was 67.6%.
